How the values were obtained:
[1] = biological target: T1, Polyunsaturated fatty acid lipoxygenase ALOX15 (Homo sapiens, UniProt P16050); experiment: Inhibition of N-terminal His6-tagged human 12/15-LOX using arachidonic acid as substrate by UV-visible spectrophotometric analysis
T1 sequence (P16050 whole entry): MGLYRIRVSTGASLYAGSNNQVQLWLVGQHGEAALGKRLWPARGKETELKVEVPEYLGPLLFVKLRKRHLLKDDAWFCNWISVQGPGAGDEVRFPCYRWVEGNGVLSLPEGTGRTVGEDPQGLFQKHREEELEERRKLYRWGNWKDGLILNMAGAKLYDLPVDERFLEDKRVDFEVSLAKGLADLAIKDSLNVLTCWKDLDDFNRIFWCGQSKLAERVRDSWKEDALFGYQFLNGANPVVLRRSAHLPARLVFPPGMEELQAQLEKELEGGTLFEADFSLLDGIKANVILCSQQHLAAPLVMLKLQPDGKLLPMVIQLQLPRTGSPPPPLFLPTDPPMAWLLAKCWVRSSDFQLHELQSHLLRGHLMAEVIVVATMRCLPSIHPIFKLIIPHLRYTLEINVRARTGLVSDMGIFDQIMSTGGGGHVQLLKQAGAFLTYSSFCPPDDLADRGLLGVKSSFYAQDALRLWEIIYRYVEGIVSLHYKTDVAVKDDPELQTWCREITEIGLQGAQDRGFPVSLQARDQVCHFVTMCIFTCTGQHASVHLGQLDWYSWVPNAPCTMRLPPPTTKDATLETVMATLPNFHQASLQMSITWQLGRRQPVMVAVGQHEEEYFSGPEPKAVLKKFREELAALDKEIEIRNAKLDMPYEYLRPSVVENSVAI

[2] = biological target: T2, Polyunsaturated fatty acid lipoxygenase ALOX15 (Mus musculus) (UniProt P39654); experiment: Inhibition of glutamate-induced 12/15-LOX-dependent cell death in mouse HT22 cells assessed as increase in cell survival at 5 uM by LDH release assay; type: cell-based; settings: HT-22
T2 sequence (whole entry): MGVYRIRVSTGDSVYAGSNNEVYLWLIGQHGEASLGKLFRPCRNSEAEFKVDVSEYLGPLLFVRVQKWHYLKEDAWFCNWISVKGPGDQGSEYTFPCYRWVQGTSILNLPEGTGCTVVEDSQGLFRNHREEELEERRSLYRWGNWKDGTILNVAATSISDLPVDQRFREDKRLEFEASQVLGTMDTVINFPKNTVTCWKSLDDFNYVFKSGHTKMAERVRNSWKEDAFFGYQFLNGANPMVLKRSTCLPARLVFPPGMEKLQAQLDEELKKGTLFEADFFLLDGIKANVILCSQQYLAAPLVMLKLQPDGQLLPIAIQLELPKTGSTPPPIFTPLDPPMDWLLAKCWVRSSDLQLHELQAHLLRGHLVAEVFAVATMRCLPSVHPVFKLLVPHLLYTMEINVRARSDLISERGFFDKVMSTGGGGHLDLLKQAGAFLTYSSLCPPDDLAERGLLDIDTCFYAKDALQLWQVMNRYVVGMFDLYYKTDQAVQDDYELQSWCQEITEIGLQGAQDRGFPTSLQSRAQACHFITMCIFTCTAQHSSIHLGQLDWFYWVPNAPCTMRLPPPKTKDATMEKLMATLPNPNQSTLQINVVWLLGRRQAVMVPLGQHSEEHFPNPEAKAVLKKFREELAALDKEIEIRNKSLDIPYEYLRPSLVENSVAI
How it was run: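 Mouse HT-22 neuronal cells grown in DMEM with 10% FBS and penicillin/streptomycin. Seeded at 1 × 10^4 cells/well and treated 18h later at ~50–70% confluence. Medium was replaced and 5 mM glutamate added with compound at 5, 10 or 20 μM, or DMSO control (max 0.1% final). LDH measured separately in cell extracts and media; % LDH released to medium calculated after background subtraction.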

[3] = biological target: T3, Polyunsaturated fatty acid lipoxygenase ALOX12 (Homo sapiens, UniProt P18054); experiment: Inhibition of N-terminal His6-tagged human 12-LOX using arachidonic acid as substrate by UV-visible spectrophotometric analysis
T3 sequence (P18054 whole entry): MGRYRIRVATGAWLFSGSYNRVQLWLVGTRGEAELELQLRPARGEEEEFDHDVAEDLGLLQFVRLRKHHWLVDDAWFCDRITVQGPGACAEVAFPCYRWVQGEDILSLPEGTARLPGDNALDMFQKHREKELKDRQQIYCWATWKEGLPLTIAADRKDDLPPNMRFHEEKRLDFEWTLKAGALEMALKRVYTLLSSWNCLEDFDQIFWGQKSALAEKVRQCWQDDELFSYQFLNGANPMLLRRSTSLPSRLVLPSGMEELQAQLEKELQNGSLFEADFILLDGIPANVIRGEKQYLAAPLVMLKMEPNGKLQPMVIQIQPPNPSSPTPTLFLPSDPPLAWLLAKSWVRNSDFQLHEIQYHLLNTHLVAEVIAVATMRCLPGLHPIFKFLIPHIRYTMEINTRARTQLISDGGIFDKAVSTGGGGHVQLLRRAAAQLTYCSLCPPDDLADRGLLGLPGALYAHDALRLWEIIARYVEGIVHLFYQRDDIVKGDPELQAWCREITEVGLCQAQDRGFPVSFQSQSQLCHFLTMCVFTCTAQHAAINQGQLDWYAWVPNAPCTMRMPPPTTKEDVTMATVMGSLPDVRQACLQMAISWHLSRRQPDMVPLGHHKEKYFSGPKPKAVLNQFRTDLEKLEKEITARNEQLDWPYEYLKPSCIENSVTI

[4] = biological target: T4, Polyunsaturated fatty acid lipoxygenase ALOX15B (Homo sapiens, UniProt O15296); experiment: Inhibition of N-terminal His6-tagged human 15-LOX-2 using arachidonic acid as substrate by UV-visible spectrophotometric analysis
T4 sequence (O15296 whole entry): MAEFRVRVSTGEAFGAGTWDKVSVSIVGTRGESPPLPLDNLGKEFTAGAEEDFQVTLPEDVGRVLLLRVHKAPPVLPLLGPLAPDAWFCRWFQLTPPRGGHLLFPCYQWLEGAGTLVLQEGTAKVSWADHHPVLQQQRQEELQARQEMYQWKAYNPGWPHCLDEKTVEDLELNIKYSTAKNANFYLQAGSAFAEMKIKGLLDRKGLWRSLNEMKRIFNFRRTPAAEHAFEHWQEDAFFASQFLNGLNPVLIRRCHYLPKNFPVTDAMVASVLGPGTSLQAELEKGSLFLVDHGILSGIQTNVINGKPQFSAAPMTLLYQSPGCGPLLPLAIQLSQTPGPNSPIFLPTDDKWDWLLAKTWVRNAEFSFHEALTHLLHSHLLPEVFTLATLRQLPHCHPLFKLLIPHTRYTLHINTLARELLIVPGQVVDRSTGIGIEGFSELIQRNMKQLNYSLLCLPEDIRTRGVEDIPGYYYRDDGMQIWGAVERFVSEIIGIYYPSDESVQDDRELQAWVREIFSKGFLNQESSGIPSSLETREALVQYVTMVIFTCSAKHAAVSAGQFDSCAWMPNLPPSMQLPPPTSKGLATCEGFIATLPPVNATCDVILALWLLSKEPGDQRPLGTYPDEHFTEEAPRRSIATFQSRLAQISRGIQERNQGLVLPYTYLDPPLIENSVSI

[5] = biological target: T5, Polyunsaturated fatty acid 5-lipoxygenase (Homo sapiens, UniProt P09917); experiment: Inhibition of human 5-LOX using arachidonic acid as substrate by UV-visible spectrophotometric analysis
T5 sequence (P09917 whole entry): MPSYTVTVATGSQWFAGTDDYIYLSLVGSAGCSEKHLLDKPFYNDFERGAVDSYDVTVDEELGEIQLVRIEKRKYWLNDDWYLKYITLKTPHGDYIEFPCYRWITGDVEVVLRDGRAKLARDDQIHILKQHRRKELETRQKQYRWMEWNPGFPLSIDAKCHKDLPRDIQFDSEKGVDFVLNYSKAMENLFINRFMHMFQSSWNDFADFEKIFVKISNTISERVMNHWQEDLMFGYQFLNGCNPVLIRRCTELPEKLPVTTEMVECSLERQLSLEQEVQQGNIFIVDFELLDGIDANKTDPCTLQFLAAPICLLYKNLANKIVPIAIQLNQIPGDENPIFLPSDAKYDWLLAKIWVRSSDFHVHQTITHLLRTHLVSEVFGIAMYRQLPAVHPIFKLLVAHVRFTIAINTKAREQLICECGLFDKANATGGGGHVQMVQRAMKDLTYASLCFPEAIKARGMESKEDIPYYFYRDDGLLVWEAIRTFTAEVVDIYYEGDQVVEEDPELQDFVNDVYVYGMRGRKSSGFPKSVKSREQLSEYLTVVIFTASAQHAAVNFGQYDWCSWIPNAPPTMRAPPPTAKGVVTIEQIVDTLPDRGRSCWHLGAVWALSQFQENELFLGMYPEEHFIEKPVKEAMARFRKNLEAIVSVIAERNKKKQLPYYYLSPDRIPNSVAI

[6] = biological target: T6, Prostaglandin G/H synthase 2 (Homo sapiens, UniProt P35354); experiment: Inhibition of human COX-2 by UV-visible spectrophotometric analysis
T6 sequence (P35354 whole entry): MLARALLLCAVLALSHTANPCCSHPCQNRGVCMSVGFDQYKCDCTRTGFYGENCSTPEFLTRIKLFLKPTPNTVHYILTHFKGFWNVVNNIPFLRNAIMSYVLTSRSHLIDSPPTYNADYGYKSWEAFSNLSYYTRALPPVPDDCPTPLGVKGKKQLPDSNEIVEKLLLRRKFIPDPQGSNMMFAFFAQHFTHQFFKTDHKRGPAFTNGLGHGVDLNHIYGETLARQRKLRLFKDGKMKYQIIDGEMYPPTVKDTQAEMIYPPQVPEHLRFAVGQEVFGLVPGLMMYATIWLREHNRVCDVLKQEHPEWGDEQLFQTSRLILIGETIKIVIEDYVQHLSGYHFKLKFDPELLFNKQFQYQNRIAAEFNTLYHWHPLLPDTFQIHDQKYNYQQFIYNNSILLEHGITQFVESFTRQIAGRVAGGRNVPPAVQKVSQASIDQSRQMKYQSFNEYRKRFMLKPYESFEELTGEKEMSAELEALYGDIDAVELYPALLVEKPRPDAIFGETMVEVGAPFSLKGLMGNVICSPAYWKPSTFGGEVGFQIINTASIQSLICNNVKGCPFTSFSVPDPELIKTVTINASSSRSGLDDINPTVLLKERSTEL

[7] = biological target: T7, Polyunsaturated fatty acid lipoxygenase ALOX15 (Homo sapiens) (UniProt P16050)
T7 sequence (whole entry): T1 sequence (P16050 whole entry)

[8] = biological target: T7, Polyunsaturated fatty acid lipoxygenase ALOX15 (Homo sapiens); remark: listed apart in the source

Row | SMILES | IC50 [1] | Survival [2] | further results
1 | Cc1ccccc1-c1cc(-c2ccccc2O)[nH]n1 |  | 76% | 
2 | COc1ccc(O)c(-c2cc(-c3cccc(Br)c3)[nH]n2)c1 | 7 µM | 70% | 
3 | Cc1ccc(O)c(-c2cc(-c3cccc(Br)c3)[nH]n2)c1 | 9.1 µM | 18% | 
4 | COc1ccc(-c2cc(-c3cc(OC)ccc3O)[nH]n2)cc1 | 6 µM | 96% | 
5 | COc1ccc(-c2cc(-c3ccccc3O)[nH]n2)cc1 | 10 µM | 7% | 
6 | Cc1ccc(-c2cc(-c3ccccc3C)[nH]n2)c(O)c1 | 10 µM | 71% | 
7 | Oc1ccccc1-c1cc(-c2ccco2)[nH]n1 | 7 µM | 34% | 
8 | Cc1ccc(O)c(-c2cc(-c3ccccc3C)[nH]n2)c1 | 3.4 µM | 20% | IC50 [3]: > 50 µM; IC50 [4]: > 50 µM; IC50 [5]: > 100 µM; IC50 [6]: > 100 µM; Kic [7]: 1 µM; Kiuc [8]: 6 µM
9 | c1ccc(-c2cc(-c3ccccc3)[nH]n2)cc1 | > 50 µM |  | 
10 | COc1ccc(O)c(-c2cc(-c3ccc(F)cc3)[nH]n2)c1 | 11 µM | 78% | 
11 | COc1ccc(O)c(-c2cc(-c3ccccc3Cl)[nH]n2)c1 |  | 83% | 
12 | Cc1ccc(O)c(-c2cc(-c3cccc(F)c3)[nH]n2)c1 | 10 µM | 49% | 

Second part, led by results:

Row | IC50 [1] | SMILES | Survival [2] | further results
13 | > 50 µM | Oc1ccc(Cl)cc1-c1cc(-c2ccccc2Cl)[nH]n1 |  | 
14 | > 50 µM | COc1ccc(C(=O)c2c[nH]nc2-c2cc(C)ccc2O)cc1 |  | 
15 | > 50 µM | Oc1ccc(Br)cc1-c1cc(-c2ccccc2Cl)[nH]n1 |  | 
16 | > 50 µM | Oc1ccc(Br)cc1-c1cc(-c2ccccc2)[nH]n1 |  | 
17 | 7 µM | Cc1ccccc1-c1cc(-c2ccccc2O)n[nH]1 |  | 
18 | > 50 µM | COc1ccc(-c2cc(-c3ccc(C)cc3)[nH]n2)c(O)c1 |  | 
19 | > 50 µM | Oc1ccccc1-c1cc[nH]n1 |  | 
20 | > 50 µM | Cc1ccc(-c2cc(-c3ccc(C)cc3O)[nH]n2)cc1 |  | 
21 | 6.6 µM | COc1ccc(O)c(-c2cc(-c3ccccc3Cl)n[nH]2)c1 |  | 
22 | 4 µM | Oc1ccccc1-c1cc(-c2ccccc2Cl)[nH]n1 |  | 
23 | > 50 µM | Cc1ccc(O)c(-c2cc(C(=O)NCc3ccccc3)[nH]n2)c1 |  | 
